OX1R antag-1 = blocks the human orexin 1 receptor | O43613 | CHO/OX1R cells, Fluo-8 calcium fluorescence, orexin A | inhibition, % at 5 µM | actives 0.43% (n = 330,000);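 active means inhibition above its plate's threshold, mean inhibition of all tested compounds on the plate plus 3 SD, cut at about 37% in these data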
Target sequence (O43613 whole entry, looked up): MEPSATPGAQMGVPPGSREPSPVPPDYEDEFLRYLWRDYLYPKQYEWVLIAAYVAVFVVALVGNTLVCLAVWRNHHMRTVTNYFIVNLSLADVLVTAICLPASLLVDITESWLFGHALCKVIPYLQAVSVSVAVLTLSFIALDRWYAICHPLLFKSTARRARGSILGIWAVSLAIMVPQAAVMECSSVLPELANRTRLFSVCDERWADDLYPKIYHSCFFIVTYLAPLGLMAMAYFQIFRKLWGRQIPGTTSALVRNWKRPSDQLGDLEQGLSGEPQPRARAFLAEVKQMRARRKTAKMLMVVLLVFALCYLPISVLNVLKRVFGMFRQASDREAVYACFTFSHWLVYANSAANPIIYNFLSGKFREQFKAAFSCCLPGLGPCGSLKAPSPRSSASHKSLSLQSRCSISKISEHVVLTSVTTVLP
CHO parental Ca = counter-screen: ATP calcium response change in parental CHO cells | parental CHO-K1, ATP-induced calcium, Fluo-8 fluorescence | inhibition, % at 5.6 µM | actives 0.63% (n = 330,000);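 active means inhibition above that plate's mean sample inhibition plus 3 SD, cut at about 26% in these data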
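Assay system: parental CHO cells; Read-out basis: percent inhibition of ATP-evoked calcium rise, normalized to controls; Benchmarks: ATP and no-ATP DMSO wells; Compound dosing: single nominal dose of 5.6 µM per compound; Signal: Fluo-8 calcium dye fluorescence; Also added: ATP as calcium-mobilizing challenge; Repeats: singlicate.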
OXTR agonist = activates the human oxytocin receptor. AID 2435. P30559. activation, % at 3 µM. CHO-OTR cells, Fluo-8 calcium fluorescence; normalized: DMSO 0%, oxytocin 100%. actives 0.32% (n = 320,000);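 active means activation above the mean of all tested compounds plus 3 SD, cutoff set per screening run, cut at about 20% in these data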;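 further: peak over basal fluorescence ratio from a 100 s FLIPR kinetic read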
V1aR counter = V1a receptor agonism, counter-screen for OXTR agonists; CHO-V1R cells, Fluo-8 calcium fluorescence, agonist mode; 0% DMSO, 100% 3 nM vasopressin; activation, % at 3 µM; actives 0.25% (n = 320,000); AID 2797;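 active means activation above the mean activation of all tested compounds plus 3 SD, per screening run, cut at about 20% in these data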;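 further: signal is peak over basal fluorescence ratio across a 100 second FLIPR read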
OX1R antag-2 = antagonists of human orexin 1 receptor (OX1R); OX1R-expressing cells, FRET antagonist read-out; actives 1.8% (n = 330,000); inhibition, % at 6.6 µM; in the data active means inhibition mostly above about 38%, no sharp cut-off; inactive means mostly below about 40%
OXTR potentiator = potentiates the human oxytocin receptor response | activation, % at 3 µM | actives 0.061% (n = 320,000) | CHO-OTR cells, Fluo-8 calcium fluorescence, potentiator mode; 0% = oxytocin EC15, 100% = EC100;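 active means activation above that plate's cutoff, the mean activation of tested compounds plus 3 SD, cut at about 6.6% in these data, passing the limit was not always enough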
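Material: human OTR in CHO cells. Compound: 3.0 µM, one dose. Timing: compound 6 min at room temperature before oxytocin, 100 s read. Evaluation: % activation of max/min ratio relative to oxytocin controls. Replication: single well per compound, singlicate. Signal: Fluo-8 calcium dye fluorescence.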
Numbers stand for hits; n = inactive. A selection: hits, their analogues and other compounds. The true share with any hit is near 2.6%.

SMILES | OX1R antag-1 | CHO parental Ca | OXTR agonist | V1aR counter | OX1R antag-2 | OXTR potentiator
COc1cccc(N=Nc2ccc3cccnc3c2O)c1 | 53 | 83 | n | n | n | n
Cc1ccc(CNC(=O)c2ccc3c(=O)[nH]c4c(C(=O)NCC5CCCO5)sc(=S)n4c3c2)cc1 (centres undefined) | n | n | n | n | n | n
Cc1occc1C(=O)N=Nc1c(O)n(C)c2ccccc12 | n | n | n | n | n | n
COc1ccc2c(c1)[nH]c1c(N3CCSCC3)ncnc12 | n | n | n | n | n | n
Cc1noc(C)c1COc1ccccc1C(=O)N(C)Cc1ccc(C(C)(C)C)cc1 | 47.6 | n | n | n | n | n
CCc1c(C)nc(SCC(=O)c2cccs2)c(C#N)c1C | n | n | n | n | 64 | n
O=C(O)c1cccc(N2C(=O)c3ccc4c5c(ccc(c35)C2=O)C(=O)N(c2cccc(C(=O)O)c2)C4=O)c1 | n | n | n | n | 74 | n
Cc1ccc(N(CC(=O)N2CCN(c3ccccc3F)CC2)S(=O)(=O)c2c(C)noc2C)cc1 | n | n | n | n | n | n
COc1ccc(-c2cc(C(=O)Nc3c(Cl)cc(Cl)cc3Cl)c3ccccc3n2)cc1OC | n | n | n | n | n | n
Cc1ccc(NC(=O)CSc2ncnc3ccccc23)cc1S(=O)(=O)N1CCCCCC1 | n | 34 | n | n | n | n
CC(C)N(Cc1nc(-c2ccccc2)no1)C(=O)COc1ccccc1 | n | n | n | n | n | n
COC(=O)c1cc(C(=O)N2CCOCC2)cc([N+](=O)[O-])c1 | n | n | n | n | 77 | n
Cc1nn(CC(=O)Nc2ccc3nc4n(c(=O)c3c2)CCCC4)c(C)c1[N+](=O)[O-] | n | n | n | n | n | n
COc1ccc(NC(=O)c2cc(-c3cc(C)cc(C)c3O)n[nH]2)cc1Cl | n | n | n | n | 79 | n
C[C@@H]1CN([C@@H](C)CO)C(=O)c2cc(NS(=O)(=O)c3cccs3)ccc2O[C@H]1CN(C)Cc1ccc(C(F)(F)F)cc1 | n | n | n | n | n | n
CSc1ccc(CN(C)Cc2cc(=O)oc3c(C)c(C)ccc23)cc1 | n | 52.8 | n | n | n | n
CC1CCN(C(=O)CNC(=O)c2cccc(OC(F)F)c2)CC1 | n | n | n | n | n | n
COc1ccc(-c2cc(=O)c3ccccc3o2)cc1 | n | n | n | n | 67 | n
CCOC(=O)Cn1c(=O)oc2cc(S(=O)(=O)Nc3ccc(F)cc3)ccc21 | n | 23 | 36 | 33 | n | n
O=C(Cc1ccc([N+](=O)[O-])cc1)Nc1cc(C(F)(F)F)cc(C(F)(F)F)c1 | n | n | n | n | n | n
Cc1ccc2c(CSc3nnc(C4CC4)n3N)cc(=O)oc2c1 | n | n | n | n | n | n
CS(=O)c1nc(-c2ccc(Br)cc2)cc(-c2ccccc2)c1C#N (centres undefined) | 81 | 84 | n | n | n | n
COC(=O)C1OC(OC2CC[C@]3(C)C(CC[C@@]4(C)[C@@H]3CC=C3[C@@H]5CC(C)(C)CC[C@]5(C(=O)OC5OC(CO)C(O)C(O)C5O)CC[C@]34C)C2(C)C)C(O)C(O)C1O[C@H]1OCC(O)C(O)C1O (some centres undefined) | n | n | n | n | n | n
Nc1nc(-c2ccccc2)nc2sc3c(c12)CCCC3 | n | n | n | n | 68 | n
O=C1c2ccccc2C(=O)N1CC(O)COc1ccccc1Cl (centres undefined) | n | n | n | n | n | n
SMILES | OX1R antag-1 | CHO parental Ca | OXTR agonist | V1aR counter | OX1R antag-2 | OXTR potentiator
O=C(O)CSCc1cnn(-c2ccccc2)c1-n1cccc1 | n | n | n | n | n | n
N#CC(C#N)=C(N)CSc1cccc[n+]1[O-] | n | n | n | n | n | n
COc1ccc(CNC(=O)COC(=O)c2cc(C)nc3ccccc23)cc1 | n | n | n | n | n | n
CC1CN(C(=O)COC(=O)[C@@H](NC(=O)c2ccccc2Cl)C(C)C)CC(C)O1 (some centres undefined) | n | n | n | n | n | n
CN(C)CCNC(NC(=O)c1cccs1)C(Cl)(Cl)Cl (centres undefined) | n | n | n | n | n | n
Cc1ccc(-c2nc3ccccc3o2)cc1NC(=O)c1ccc2c(c1)OCO2 | n | n | n | n | n | n
Cc1nc2ccccc2c(=O)n1NC(=O)c1cccc([N+](=O)[O-])c1 | n | n | n | n | n | n
O=S1(=O)c2cccc3cccc(c23)N1Cc1nnc(-c2ccccc2Br)o1 | n | 32 | n | n | n | n
CC(CNC(=O)c1cc(COc2ccc3ncccc3c2)on1)c1ccccc1 (centres undefined) | n | 58 | n | n | 57 | n
CCN(CC)C(=O)CSc1nnc2nnc3cc(OC)ccc3n12 | n | n | n | n | 76 | n
COc1ccc(-c2noc(C3CCCN(S(=O)(=O)c4cccc(Cl)c4C)C3)n2)cc1OC (centres undefined) | n | n | n | n | 45.4 | n
Nc1cc(Cl)ccc1C(=O)OCC(=O)NCC1CCCO1 (centres undefined) | n | n | n | n | n | n
CSCCC(NC(=O)c1ccco1)C(=O)NCCc1ccc(Cl)cc1 (centres undefined) | n | n | n | n | n | n
CCN(CC)c1ccc(/C=C2\C(=O)c3ccc(C(=O)O)cc3C2=O)cc1 | 87 | 51 | 161 | 66 | n | n
O=C(NCCO)c1ccc2c3n(nc2c1)-c1ccc(Cl)cc1CO3 | n | n | n | n | n | n
CC(C)[C@H](NC(=O)c1ccc([N+](=O)[O-])cc1Cl)C(=O)N1CCN(C/C=C/c2ccccc2)CC1 | n | n | n | n | n | n
COCCn1c(Cc2ccccc2)nnc1SCC(=O)NC1CCCCC1 | n | n | n | n | n | n
CC(C)(C)OC(=O)NCCCCCc1cn([C@@H](CO)C(=O)NCCCCCCCCCCC(=O)N2CCN(C(=O)OC(C)(C)C)CC2)nn1 | 74 | 96 | n | n | 71 | n
Cn1c2c(c(=O)n(C)c1=O)C(C(F)(F)F)(C(F)(F)F)N=C(c1ccc(Cl)cc1)N2 | n | n | n | n | 56 | n
CCc1noc(C)c1C(=O)Nc1nc(-c2ccc(OC)c(OC)c2)cs1 | n | n | n | n | 61.0 | n
Cc1ccc[n+](Cc2ccc([N+](=O)[O-])cc2)c1 | n | n | n | n | n | n
COc1ccc(-c2csc3ncnc(N4CCN(c5ccccc5[N+](=O)[O-])CC4)c23)cc1 | n | n | n | n | n | n
Cc1cc(C)c[n+](C2=C([O-])c3ccccc3C(=O)/C2=N\S(=O)(=O)c2cccs2)c1 | n | n | n | n | n | n
CCN(CC)c1ccc(NC(=O)c2cc3c(OC)cccc3[nH]2)cc1 | n | n | n | n | 39.6 | n

Screening data as filed in PubChem.
